# Activity calls are given as the source filed them. The calls are words filed in the database; no cut-off is given here.
# How the values were obtained:
# [1] = target: Transcriptional coactivator YAP1 (Homo sapiens) (UniProt P46937); assay: Induction of YAP nuclear translocation in human A549 cells at 10 uM incubated for 8 hrs by immunofluorescence based confocal microscopy; assay type: cell-based
# Summary of the method: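 A549-CTGF reporter cells were treated for 8 h at 10 µM, with 0.1% DMSO as vehicle control. Cells were then fixed, permeabilized and probed with anti-YAP antibody. DAPI stained the nuclei, and YAP localization was imaged by immunofluorescence.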
# [2] = target: Calcium/calmodulin-dependent protein kinase type IV (Homo sapiens) (UniProt Q16566); assay: Inhibition of recombinant full length human CaMK4 assessed as residual activity at 10 uM using […] incubated for 40 mins in presence of [gamma-33ATP] by scintillation counting based radiometry assay relative to control
# [3] = target: CDK17/Cyclin-Y (Homo sapiens) (UniProt Q00537+Q8ND76); assay: Inhibition of recombinant full length human CDK17/cyclinY assessed as residual activity at 10 uM using PKSPKARKKL as substrate incubated for 40 mins in presence of [gamma-33ATP] by scintillation counting based radiometry assay relative to control; assay type: protein-complex assay
# [4] = target: Dual specificity protein kinase CLK3 (Homo sapiens) (UniProt P49761); assay: Inhibition of recombinant full length human CLK3 assessed as residual activity at 10 uM using ERMRPRKRQGSVRRRV as substrate incubated 40 mins in presence of [gamma-33ATP] by scintillation counting based radiometry assay relative to control
# Dual specificity protein kinase CLK3 (Homo sapiens), sequence (P49761 whole entry, looked up, the tested form may be a part): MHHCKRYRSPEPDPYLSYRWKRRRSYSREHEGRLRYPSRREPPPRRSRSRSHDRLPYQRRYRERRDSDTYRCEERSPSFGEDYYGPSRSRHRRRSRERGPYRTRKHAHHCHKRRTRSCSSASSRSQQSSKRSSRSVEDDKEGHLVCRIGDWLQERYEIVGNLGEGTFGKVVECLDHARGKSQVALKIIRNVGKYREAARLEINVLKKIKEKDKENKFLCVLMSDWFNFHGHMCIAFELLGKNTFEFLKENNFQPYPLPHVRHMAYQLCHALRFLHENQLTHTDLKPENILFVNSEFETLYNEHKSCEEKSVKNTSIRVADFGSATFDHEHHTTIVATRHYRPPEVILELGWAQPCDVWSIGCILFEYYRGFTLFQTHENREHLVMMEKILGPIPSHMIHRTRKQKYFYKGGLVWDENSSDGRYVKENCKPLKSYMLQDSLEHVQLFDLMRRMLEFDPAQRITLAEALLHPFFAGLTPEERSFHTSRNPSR
# [5] = test system: Discoidin domain-containing receptor 2 (Homo sapiens), Q16832 [UNDEFINED MUTATION]; assay: Inhibition of recombinant human DDR2 S642A mutant (467 to end residues) assessed as residual activity at 10 uM using KKSRGDYMTMQIG as substrate at 40 mins in presence of [gamma-33ATP] by scintillation counting based radiometry assay relative to control
# [6] = target: Serine/threonine-protein kinase 17B (Homo sapiens) (UniProt O94768); assay: Inhibition of recombinant human DRAK2 assessed as residual activity at 10 uM using KKRPQRRYSNVF as substrate at 120 mins in presence of [gamma-33ATP] by scintillation counting based radiometry assay relative to control
# Homo sapiens [7] = species on record: Homo sapiens; assay: Inhibition of recombinant human FLT4 V1128L/H1146R mutant (800 to end residues) assessed as residual activity at 10 uM using GGEEEEYFELVKKKK as substrate at 40 mins in presence of [gamma-33ATP] by scintillation counting based radiometry assay relative to control
# [8] = target: G protein-coupled receptor kinase 6 (Homo sapiens) (UniProt P43250); assay: Inhibition of recombinant full length human GRK6 assessed as residual activity at 10 uM using casein as substrate at 40 mins in presence of [gamma-33ATP] by scintillation counting based radiometry assay relative to control
# G protein-coupled receptor kinase 6 (Homo sapiens), sequence (P43250 whole entry, looked up): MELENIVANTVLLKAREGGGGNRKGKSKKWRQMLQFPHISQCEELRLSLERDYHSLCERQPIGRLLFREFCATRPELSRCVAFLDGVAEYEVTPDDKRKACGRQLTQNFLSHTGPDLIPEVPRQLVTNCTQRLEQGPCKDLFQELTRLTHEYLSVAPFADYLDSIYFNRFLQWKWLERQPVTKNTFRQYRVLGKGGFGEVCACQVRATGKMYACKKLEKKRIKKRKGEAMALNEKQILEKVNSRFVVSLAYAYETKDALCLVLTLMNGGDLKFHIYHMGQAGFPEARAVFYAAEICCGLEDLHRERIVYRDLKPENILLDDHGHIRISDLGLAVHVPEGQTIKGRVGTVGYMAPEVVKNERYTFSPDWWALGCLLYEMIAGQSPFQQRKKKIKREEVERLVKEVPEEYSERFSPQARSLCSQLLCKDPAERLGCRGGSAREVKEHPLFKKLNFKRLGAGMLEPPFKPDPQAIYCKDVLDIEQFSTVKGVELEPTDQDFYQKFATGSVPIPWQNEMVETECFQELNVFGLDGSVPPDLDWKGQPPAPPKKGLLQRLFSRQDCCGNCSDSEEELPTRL
# [9] = target: Insulin-like growth factor 1 receptor (Homo sapiens) (UniProt P08069); assay: Inhibition of human IGF1R activated (959 to end residues) assessed as residual activity at 10 uM using KKKSPGEYVNIEFG as substrate after 40 mins by [gamma-33ATP] radiometric assay relative to control
# [10] = target: Tyrosine-protein kinase JAK3 (Homo sapiens) (UniProt P52333); assay: Inhibition of human JAK3 (781 to end residues) assessed as residual activity at 10 uM using GGEEEEYFELVKKKK as substrate after 40 mins by [gamma-33ATP] radiometric assay relative to control
# [11] = target: Mitogen-activated protein kinase 8 (Homo sapiens) (UniProt P45983); assay: Inhibition of human JNK1alpha1 assessed as residual activity at 10 uM using ATF2 as substrate after 40 mins by [gamma-33ATP] radiometric assay relative to control
# Mitogen-activated protein kinase 8 (Homo sapiens), sequence (P45983 whole entry, the tested form may be a part): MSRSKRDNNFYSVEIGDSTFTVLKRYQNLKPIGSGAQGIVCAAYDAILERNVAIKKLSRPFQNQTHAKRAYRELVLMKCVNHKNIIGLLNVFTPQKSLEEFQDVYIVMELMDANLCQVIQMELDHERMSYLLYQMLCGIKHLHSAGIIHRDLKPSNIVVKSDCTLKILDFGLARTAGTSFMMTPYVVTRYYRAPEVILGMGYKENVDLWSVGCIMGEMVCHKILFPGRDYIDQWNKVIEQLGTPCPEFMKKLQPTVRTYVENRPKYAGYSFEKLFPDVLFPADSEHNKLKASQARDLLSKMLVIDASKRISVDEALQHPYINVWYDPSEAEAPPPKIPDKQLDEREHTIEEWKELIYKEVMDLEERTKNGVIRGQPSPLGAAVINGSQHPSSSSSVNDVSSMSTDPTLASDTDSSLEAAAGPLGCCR
# [12] = target: LIM domain kinase 1 (Homo sapiens) (UniProt P53667); assay: Inhibition of recombinant human LIMK1 (285 to 638 residues) assessed as residual activity at 10 uM using cofilin as substrate after 40 mins in presence of [gamma-33ATP] by scintillation counting based radiometry assay relative to control
# [13] = test system: Hepatocyte growth factor receptor (Homo sapiens), P08581 [Y1230C]; assay: Inhibition of recombinant human MET A1209G/V1290L/Y1248C mutant (974 to end residues) assessed as residual activity at 10 uM using KKKGQEEEYVFIE as substrate incubated for 40 mins in presence of [gamma-33ATP by scintillation counting based radiometry assay relative to control
# [14] = target: Serine/threonine-protein kinase MRCK alpha (Homo sapiens) (UniProt Q5VT25); assay: Inhibition of recombinant human MRCKalpha (1 to 473 residues) assessed as residual activity at 10 uM using KKRNRTLTV as substrate incubated for 40 mins in presence of [gamma-33ATP by scintillation counting based radiometry assay relative to control
# [15] = test system: Proto-oncogene tyrosine-protein kinase receptor Ret (Homo sapiens), P07949 [V804M]; assay: Inhibition of recombinant human Ret V804M mutant (658 to end residues) assessed as residual activity at 10 uM using KKKVSRSGLYRSPSMPENLNRPR as substrate incubated for 40 mins in presence of [gamma33P]ATP by scintillation counting based radiometry assay relative to control
# [16] = target: Ribosomal protein S6 kinase alpha-6 (Homo sapiens) (UniProt Q9UK32); assay: Inhibition of recombinant full length human Rsk4 assessed as residual activity at 10 uM using LRRASLG as substrate incubated for 40 mins in presence of [gamma33P]ATP by scintillation counting based radiometry assay relative to control
# [17] = target: STE20-like serine/threonine-protein kinase (Homo sapiens) (UniProt Q9H2G2); assay: Inhibition of recombinant human SLK (1 to 373 residues) assessed as residual activity at 10 uM using RLGRDKYKTLRQIRQ as substrate incubated for 40 mins in presence of [gamma33P]ATP by scintillation counting based radiometry assay relative to control
# [18] = target: Non-receptor tyrosine-protein kinase TYK2 (Homo sapiens) (UniProt P29597); assay: Inhibition of recombinant human TYK2 (875 to end residues) assessed as residual activity at 10 uM using GGMEDIYFEFMGGKKK as substrate incubated for 40 mins in presence of [gamma33P]ATP by scintillation counting based radiometry assay relative to control
# Non-receptor tyrosine-protein kinase TYK2 (Homo sapiens), sequence (P29597 whole entry, the tested form may be a part): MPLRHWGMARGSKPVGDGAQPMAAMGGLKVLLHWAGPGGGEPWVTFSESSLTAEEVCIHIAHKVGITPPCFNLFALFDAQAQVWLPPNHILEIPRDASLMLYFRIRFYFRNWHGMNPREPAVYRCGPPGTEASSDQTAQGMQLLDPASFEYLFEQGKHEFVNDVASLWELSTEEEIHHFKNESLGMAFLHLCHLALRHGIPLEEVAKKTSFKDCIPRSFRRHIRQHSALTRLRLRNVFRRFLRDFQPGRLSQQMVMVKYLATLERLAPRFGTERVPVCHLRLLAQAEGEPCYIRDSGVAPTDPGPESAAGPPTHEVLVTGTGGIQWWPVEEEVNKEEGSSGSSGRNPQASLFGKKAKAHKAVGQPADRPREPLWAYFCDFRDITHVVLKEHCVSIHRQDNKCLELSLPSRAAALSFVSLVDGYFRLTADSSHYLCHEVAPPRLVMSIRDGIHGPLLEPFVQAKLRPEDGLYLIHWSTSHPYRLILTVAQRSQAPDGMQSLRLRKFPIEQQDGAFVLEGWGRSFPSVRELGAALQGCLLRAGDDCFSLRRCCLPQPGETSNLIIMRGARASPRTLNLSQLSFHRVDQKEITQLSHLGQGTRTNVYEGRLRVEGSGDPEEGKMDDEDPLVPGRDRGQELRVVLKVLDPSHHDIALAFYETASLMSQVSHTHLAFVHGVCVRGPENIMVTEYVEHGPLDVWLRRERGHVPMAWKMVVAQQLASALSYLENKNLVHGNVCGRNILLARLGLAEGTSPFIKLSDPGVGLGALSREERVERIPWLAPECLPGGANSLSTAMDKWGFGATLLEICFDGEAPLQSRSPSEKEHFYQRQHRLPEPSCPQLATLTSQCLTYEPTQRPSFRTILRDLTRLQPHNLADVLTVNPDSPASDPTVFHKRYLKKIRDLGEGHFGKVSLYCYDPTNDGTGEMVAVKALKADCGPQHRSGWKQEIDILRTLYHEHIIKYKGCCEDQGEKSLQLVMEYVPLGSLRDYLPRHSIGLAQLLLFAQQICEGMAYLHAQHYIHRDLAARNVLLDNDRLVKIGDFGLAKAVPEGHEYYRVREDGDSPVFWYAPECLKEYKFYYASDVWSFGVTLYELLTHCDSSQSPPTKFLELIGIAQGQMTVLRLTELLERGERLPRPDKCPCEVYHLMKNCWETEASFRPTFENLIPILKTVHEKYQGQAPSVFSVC
# [19] = target: Serine/threonine-protein kinase WNK1 (Homo sapiens) (UniProt Q9H4A3); assay: Inhibition of recombinant human WNK1 (1 to 491 residues) assessed as residual activity at 10 uM using myelin basic protein as substrate incubated for 40 mins in presence of [gamma33P]ATP by scintillation counting based radiometry assay relative to control
# Serine/threonine-protein kinase WNK1 (Homo sapiens), sequence (Q9H4A3 whole entry, looked up, the tested form may be a part): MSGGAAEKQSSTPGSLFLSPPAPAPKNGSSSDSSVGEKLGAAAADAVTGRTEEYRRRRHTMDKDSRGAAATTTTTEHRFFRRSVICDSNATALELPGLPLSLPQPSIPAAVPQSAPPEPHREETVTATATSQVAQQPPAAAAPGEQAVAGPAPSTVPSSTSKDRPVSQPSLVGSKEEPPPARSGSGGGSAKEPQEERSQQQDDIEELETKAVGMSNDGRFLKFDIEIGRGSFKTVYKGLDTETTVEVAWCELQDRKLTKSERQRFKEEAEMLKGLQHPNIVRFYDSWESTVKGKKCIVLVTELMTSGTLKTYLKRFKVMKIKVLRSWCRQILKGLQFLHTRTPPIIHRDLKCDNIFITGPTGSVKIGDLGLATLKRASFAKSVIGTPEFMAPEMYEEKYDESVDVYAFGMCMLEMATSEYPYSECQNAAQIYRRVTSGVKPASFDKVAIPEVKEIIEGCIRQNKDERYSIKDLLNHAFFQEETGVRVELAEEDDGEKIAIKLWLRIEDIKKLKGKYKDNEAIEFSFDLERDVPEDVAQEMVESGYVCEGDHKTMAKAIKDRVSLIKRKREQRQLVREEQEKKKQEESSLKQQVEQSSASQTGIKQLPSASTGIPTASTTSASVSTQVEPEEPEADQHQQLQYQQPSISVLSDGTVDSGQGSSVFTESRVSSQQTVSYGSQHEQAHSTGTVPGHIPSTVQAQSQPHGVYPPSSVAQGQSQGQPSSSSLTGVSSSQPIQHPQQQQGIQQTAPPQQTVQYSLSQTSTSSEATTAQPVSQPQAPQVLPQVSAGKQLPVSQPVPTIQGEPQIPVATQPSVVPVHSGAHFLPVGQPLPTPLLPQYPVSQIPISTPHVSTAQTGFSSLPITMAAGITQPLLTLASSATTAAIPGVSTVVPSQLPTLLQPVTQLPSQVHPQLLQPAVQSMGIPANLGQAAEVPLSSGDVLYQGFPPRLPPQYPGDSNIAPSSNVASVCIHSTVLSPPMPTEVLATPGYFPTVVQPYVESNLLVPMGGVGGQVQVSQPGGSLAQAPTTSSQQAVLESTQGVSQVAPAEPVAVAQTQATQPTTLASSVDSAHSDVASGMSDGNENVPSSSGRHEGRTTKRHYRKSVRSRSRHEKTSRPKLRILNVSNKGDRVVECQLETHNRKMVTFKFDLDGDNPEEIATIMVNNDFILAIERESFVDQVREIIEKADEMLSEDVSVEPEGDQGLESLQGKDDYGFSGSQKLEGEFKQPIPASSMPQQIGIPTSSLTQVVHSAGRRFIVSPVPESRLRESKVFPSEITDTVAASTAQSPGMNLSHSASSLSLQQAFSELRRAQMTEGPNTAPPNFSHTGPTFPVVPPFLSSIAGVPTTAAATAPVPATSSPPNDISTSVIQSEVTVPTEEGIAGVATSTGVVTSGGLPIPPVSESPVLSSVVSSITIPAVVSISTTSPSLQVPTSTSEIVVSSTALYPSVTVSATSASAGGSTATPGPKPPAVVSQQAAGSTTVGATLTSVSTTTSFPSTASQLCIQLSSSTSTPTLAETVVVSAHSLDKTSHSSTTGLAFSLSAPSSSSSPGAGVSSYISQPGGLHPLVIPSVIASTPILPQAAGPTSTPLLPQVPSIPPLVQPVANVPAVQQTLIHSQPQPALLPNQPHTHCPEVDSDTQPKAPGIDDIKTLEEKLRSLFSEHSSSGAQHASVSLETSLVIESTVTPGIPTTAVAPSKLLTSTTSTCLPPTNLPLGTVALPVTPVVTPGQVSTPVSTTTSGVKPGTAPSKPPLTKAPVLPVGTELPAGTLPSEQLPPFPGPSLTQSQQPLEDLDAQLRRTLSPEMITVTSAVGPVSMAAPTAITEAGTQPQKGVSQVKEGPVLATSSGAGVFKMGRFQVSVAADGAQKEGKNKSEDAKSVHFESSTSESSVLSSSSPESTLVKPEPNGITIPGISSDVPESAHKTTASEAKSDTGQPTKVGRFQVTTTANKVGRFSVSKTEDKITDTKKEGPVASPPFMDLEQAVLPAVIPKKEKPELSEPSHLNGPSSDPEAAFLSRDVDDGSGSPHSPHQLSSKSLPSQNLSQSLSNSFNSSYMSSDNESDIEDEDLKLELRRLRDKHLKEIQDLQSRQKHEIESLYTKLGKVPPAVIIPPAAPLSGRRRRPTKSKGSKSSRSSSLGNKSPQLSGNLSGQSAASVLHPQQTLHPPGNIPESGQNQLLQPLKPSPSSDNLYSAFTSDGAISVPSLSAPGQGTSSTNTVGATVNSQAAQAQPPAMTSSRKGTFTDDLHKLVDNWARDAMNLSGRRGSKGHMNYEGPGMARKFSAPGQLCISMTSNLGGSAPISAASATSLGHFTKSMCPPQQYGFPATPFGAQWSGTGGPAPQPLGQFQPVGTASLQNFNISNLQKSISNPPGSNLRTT
# Homo sapiens [20] = species on record: Homo sapiens; assay: Inhibition of recombinant human full length PI3K p110/p85 assessed as residual activity at 10 uM using phosphatidylinositol-4, 5-bisphosphate as substrate measured after 40 mins by fluorescence assay relative to control
# [21] = target: Phosphatidylinositol 4-phosphate 3-kinase C2 domain-containing subunit alpha (Homo sapiens) (UniProt O00443); assay: Inhibition of recombinant human PI3KC2alpha (299 to end residues) assessed as residual activity at 10 uM using phosphatidylinositol as substrate incubated for 40 mins in presence of [gamma33P]ATP by scintillation counting based radiometry assay relative to control
structure (smiles),measurement,setting,value
C[C@@H](c1ccccc1)n1nnc2cnc3ccc(-c4cnc5[nH]ccc5c4)cc3c21,Activity,[1],Active
same,Activity,[2],39%
same,Activity,[3],85%
same,Activity,[4],66%
same,Activity,[5],35%
same,Activity,[6],64%
same,Activity,Homo sapiens [7],13%
same,Activity,[8],96%
same,Activity,[9],79%
same,Activity,[10],43%
same,Activity,[11],105%
same,Activity,[12],95%
same,Activity,[13],49%
same,Activity,[14],105%
same,Activity,[15],69%
same,Activity,[16],62%
same,Activity,[17],75%
same,Activity,[18],60%
same,Activity,[19],86%
same,Activity,Homo sapiens [20],3 to 9%
same,Activity,[21],-60 to 66%
